# Measurements as given in ChEMBL document CHEMBL1123877, “Metabolic synthesis of arylacetic acid antiinflammatory drugs from arylhexenoic acids. 2. Indomethacin” (1987).
# What was measured:
# Mus musculus [1] = assay: Inhibition of phenylbenzoquinone writhing in mice was tested at the dose of 30 mg/kg for 1 hr; format: functional
# Procedure, shortened: (§1)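 Male CD-1 mice, 18-22 g, groups of 10, fasted overnight. Oral dose in 1% methylcellulose (0.1 mL/10 g) at set times before phenylbenzoquinone, 2.0 mg/kg ip. Writhes counted 5-15 min after PBQ. % inhibition = 100 − (drug mean/vehicle mean × 100).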
# Mus musculus [2] = assay: Inhibition of phenylbenzoquinone writhing in mice was tested at the dose of 30 mg/kg for 2 hr; format: functional; procedure, shortened: as §1
# Mus musculus [3] = assay: Inhibition of phenylbenzoquinone writhing in mice was tested at the dose of 30 mg/kg for 4 hr; format: functional; procedure, shortened: as §1
# Rattus norvegicus [4] = assay: Analgesic activity was measured in rat yeast induced hyperalgesia assay at a dose of 30 mg/kg for 1 hr.; format: functional
# Procedure, shortened: (§2)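 Female Sprague-Dawley rats, 50-60 g, groups of 10, fasted overnight. Brewer's yeast (5% in 0.1 mL) injected subplantar. Compound given orally in 1% methylcellulose, 0.1 mL/10 g. Each group tested once, always 3 h after yeast. An animal counts as analgesic if vocalization needs ≥25 mmHg on the inflamed paw. Result is percent of animals analgesic.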
# Rattus norvegicus [5] = assay: Analgesic activity was measured in rat yeast induced hyperalgesia assay at a dose of 30 mg/kg for 4 hr.; format: functional; procedure, shortened: as §2
# Rattus norvegicus [6] = assay: Analgesic activity was measured in rat yeast induced hyperalgesia assay at a dose of 30 mg/kg for 8 hr.; format: functional; procedure, shortened: as §2
# Rattus norvegicus [7] = assay: Plasma drug level was measured in rat yeast induced hyperalgesia assay in presence of drug 6 or 7 at a dose of 30 mg/kg for 4 hr.; format: functional
# Procedure, shortened: (§3)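 Rats are bled after the yeast hyperalgesia test. 50 μL plasma is mixed with an equal volume of 0.1 N HCl and injected directly on a C-18 reverse-phase HPLC column. Eluent is methanol/0.01 M phosphate pH 4 (65:35), 1.5 mL/min, with UV detection at 254 nm. Parent compound and indomethacin are quantified against standard calibration. Mean ± SEM, n=10.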
# Rattus norvegicus [8] = assay: Plasma drug level was measured in rat yeast induced hyperalgesia assay in presence of drug 6 or 7 at a dose of 30 mg/kg for 1 hr.; format: functional; procedure, shortened: as §3
# Rattus norvegicus [9] = assay: Plasma drug level was measured in rat yeast induced hyperalgesia assay in presence of drug 6 or 7 at a dose of 30 mg/kg for 8 hr.; format: functional; procedure, shortened: as §3
# Rattus norvegicus [10] = assay: Plasma drug level was measured in rat yeast induced hyperalgesia assay in presence of indomethacin at a dose of 30 mg/kg for 1 hr.; format: functional; procedure, shortened: as §3
# Rattus norvegicus [11] = assay: Plasma drug level was measured in rat yeast induced hyperalgesia assay in presence of indomethacin at a dose of 30 mg/kg for 4 hr.; format: functional; procedure, shortened: as §3
# Rattus norvegicus [12] = assay: Plasma drug level was measured in rat yeast induced hyperalgesia assay in presence of indomethacin at a dose of 30 mg/kg for 8 hr.; format: functional; procedure, shortened: as §3
# Rattus norvegicus [13] = assay: (§4) Vocalization threshold value was measured in rat yeast induced hyperalgesia assay at a dose of 30 mg/kg for 8 hr.; format: functional
# Procedure, shortened: (§5)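 Female Sprague-Dawley rats, 50-60 g, groups of 10, fasted overnight. Brewer's yeast (5% in 0.1 mL) injected subplantar, then oral dosing in 1% methylcellulose. An air-driven piston (2 mm) presses the plantar surface of the normal and yeast-injected paws. The pressure that causes vocalization is read on a manometer in mmHg, tested 3 h after yeast. Normal vs inflamed paw compared by paired t test. Mean ± SEM.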
# Rattus norvegicus [14] = assay: Vocalization threshold value was measured in rat yeast induced hyperalgesia assay at a dose of 30 mg/kg for 1 hr.; format: functional; procedure, shortened: as §5
# Rattus norvegicus [15] = assay: Vocalization threshold value was measured in rat yeast induced hyperalgesia assay at a dose of 30 mg/kg for 4 hr.; format: functional; procedure, shortened: as §5
# Rattus norvegicus [16] = assay: as §4; format: functional; remark: listed apart in the source
# Rattus norvegicus [17] = assay: Vocalization threshold value was measured in rat yeast induced hyperalgesia assay at a dose of 10 mg/kg for 1 hr.; format: functional; procedure, shortened: as §5
# Mus musculus [18] = assay: Inhibition of phenylbenzoquinone writhing in mice was tested at the dose of 30 mg/kg for 6 hr; format: functional; procedure, shortened: as §1
# Rattus norvegicus [19] = assay: Analgesic activity was measured in rat yeast induced hyperalgesia assay at a dose of 10 mg/kg for 6 hr.; format: functional; procedure, shortened: as §2
# Rattus norvegicus [20] = assay: Analgesic activity was measured in rat yeast induced hyperalgesia assay at a dose of 10 mg/kg for 8 hr.; format: functional; procedure, shortened: as §2
# Rattus norvegicus [21] = assay: Analgesic activity was measured in rat yeast induced hyperalgesia assay at a dose of 30 mg/kg for 12 hr.; format: functional; procedure, shortened: as §2
# Rattus norvegicus [22] = assay: Analgesic activity was measured in rat yeast induced hyperalgesia assay at a dose of 30 mg/kg for 24 hr.; format: functional; procedure, shortened: as §2
# Rattus norvegicus [23] = assay: Plasma drug level was measured in rat yeast induced hyperalgesia assay in presence of drug 6 or 7 at a dose of 30 mg/kg for 12 hr; format: functional; procedure, shortened: as §3
# Rattus norvegicus [24] = assay: Plasma drug level was measured in rat yeast induced hyperalgesia assay in presence of indomethacin at a dose of 30 mg/kg for 12 hr.; format: functional; procedure, shortened: as §3
# Rattus norvegicus [25] = assay: Plasma drug level was measured in rat yeast induced hyperalgesia assay in presence of indomethacin at a dose of 30 mg/kg for 24 hr.; format: functional; procedure, shortened: as §3
# Rattus norvegicus [26] = assay: (§6) Vocalization threshold value was measured in rat yeast induced hyperalgesia assay at a dose of 30 mg/kg for 24 hr.; format: functional
# Rattus norvegicus [27] = assay: Vocalization threshold value was measured in rat yeast induced hyperalgesia assay at a dose of 10 mg/kg for 6 hr.; format: functional; procedure, shortened: as §5
# Rattus norvegicus [28] = assay: (§7) Vocalization threshold value was measured in rat yeast induced hyperalgesia assay at a dose of 10 mg/kg for 8 hr.; format: functional
# Rattus norvegicus [29] = assay: Vocalization threshold value was measured in rat yeast induced hyperalgesia assay at a dose of 30 mg/kg for 12 hr.; format: functional; procedure, shortened: as §5
# Rattus norvegicus [30] = assay: as §6; format: functional; procedure, shortened: as §5; remark: listed apart in the source
# Rattus norvegicus [31] = assay: Analgesic activity was measured in rat yeast induced hyperalgesia assay at a dose of 10 mg/kg for 1 hr.; format: functional; procedure, shortened: as §2
# Rattus norvegicus [32] = assay: as §7; format: functional; procedure, shortened: as §5; remark: listed apart in the source
# Mus musculus [33] = assay: Inhibition of phenylbenzoquinone writhing in mice was tested at the dose of 3 mg/kg for 1 hr; format: functional; procedure, shortened: as §1
# Mus musculus [34] = assay: Inhibition of phenylbenzoquinone writhing in mice was tested at the dose of 3 mg/kg for 2 hr; format: functional; procedure, shortened: as §1
# Mus musculus [35] = assay: Inhibition of phenylbenzoquinone writhing in mice was tested at the dose of 3 mg/kg for 4 hr; format: functional; procedure, shortened: as §1
# Mus musculus [36] = assay: Compound was tested for […] activity in mice after perorally administered at 1 hr; format: functional; conditions: po
# Rattus norvegicus [37] = assay: Analgesic activity was measured in rat yeast induced hyperalgesia assay at a dose of 10 mg/kg for 12 hr.; format: functional; procedure, shortened: as §2
# Rattus norvegicus [38] = assay: Analgesic activity was measured in rat yeast induced hyperalgesia assay at a dose of 10 mg/kg for 24 hr.; format: functional; procedure, shortened: as §2
# Rattus norvegicus [39] = assay: Analgesic activity was measured in rat yeast induced hyperalgesia assay at a dose of 10 mg/kg for 4 hr.; format: functional; procedure, shortened: as §2
# Rattus norvegicus [40] = assay: Plasma drug level was measured in rat yeast induced hyperalgesia assay in presence of indomethacin at a dose of 10 mg/kg for 12 hr.; format: functional; procedure, shortened: as §3
# Rattus norvegicus [41] = assay: Plasma drug level was measured in rat yeast induced hyperalgesia assay in presence of indomethacin at a dose of 10 mg/kg for 1 hr.; format: functional; procedure, shortened: as §3
# Rattus norvegicus [42] = assay: Plasma drug level was measured in rat yeast induced hyperalgesia assay in presence of indomethacin at a dose of 10 mg/kg for 24 hr.; format: functional; procedure, shortened: as §3
# Rattus norvegicus [43] = assay: Plasma drug level was measured in rat yeast induced hyperalgesia assay in presence of indomethacin at a dose of 10 mg/kg for 4 hr.; format: functional; procedure, shortened: as §3
# Rattus norvegicus [44] = assay: Plasma drug level was measured in rat yeast induced hyperalgesia assay in presence of indomethacin at a dose of 10 mg/kg for 8 hr.; format: functional; procedure, shortened: as §3
# Rattus norvegicus [45] = assay: (§8) Vocalization threshold value was measured in rat yeast induced hyperalgesia assay at a dose of 10 mg/kg for 4 hr.; format: functional
# Rattus norvegicus [46] = assay: Vocalization threshold value was measured in rat yeast induced hyperalgesia assay at a dose of 10 mg/kg for 12 hr.; format: functional; procedure, shortened: as §5
# Rattus norvegicus [47] = assay: Vocalization threshold value was measured in rat yeast induced hyperalgesia assay at a dose of 10 mg/kg for 24 hr.; format: functional; procedure, shortened: as §5
# Rattus norvegicus [48] = assay: as §8; format: functional; procedure, shortened: as §5; remark: listed apart in the source
# Rattus norvegicus [49] = assay: Compound was tested for hyperalgesia activity in rats after perorally administered at 1 hr; conditions: po
compound,measurement,setting,value
COc1ccc2c(c1)c(/C=C/CC(=O)O)c(C)n2C(=O)c1ccc(Cl)cc1,Writhes,Mus musculus [1],34
same,inhibition in vivo at 30 mg/kg,Mus musculus [1],19%
same,Writhes,Mus musculus [2],28.6
same,inhibition in vivo at 30 mg/kg,Mus musculus [2],32%
same,Writhes,Mus musculus [3],23
same,inhibition in vivo at 30 mg/kg,Mus musculus [3],46%
same,Analgesic,Rattus norvegicus [4],10%
same,Analgesic,Rattus norvegicus [5],30%
same,Analgesic,Rattus norvegicus [6],30%
same,Drug level,Rattus norvegicus [7],17 µg/mL
same,Drug level,Rattus norvegicus [8],26 µg/mL
same,Drug level,Rattus norvegicus [9],10 µg/mL
same,Drug level,Rattus norvegicus [10],<1 µg/mL
same,Drug level,Rattus norvegicus [11],<1 µg/mL
same,Drug level,Rattus norvegicus [12],<1 µg/mL
same,Inflamed,Rattus norvegicus [13],21.6 mmHg
same,Inflamed,Rattus norvegicus [14],14.2 mmHg
same,Inflamed,Rattus norvegicus [15],20.2 mmHg
same,Normal,Rattus norvegicus [15],23.4 mmHg
same,Normal,Rattus norvegicus [16],25.4 mmHg
same,Normal,Rattus norvegicus [17],25.8 mmHg
same,Writhes,Mus musculus [18],29.5
same,inhibition in vivo at 30 mg/kg,Mus musculus [18],28%
COc1ccc2c(c1)c(/C=C/CCCC(=O)O)c(C)n2C(=O)c1ccc(Cl)cc1,Writhes,Mus musculus [1],16.4
same,inhibition in vivo at 30 mg/kg,Mus musculus [1],20%
same,Writhes,Mus musculus [2],15.3
same,inhibition in vivo at 30 mg/kg,Mus musculus [2],26%
same,Writhes,Mus musculus [3],7.2
same,inhibition in vivo at 30 mg/kg,Mus musculus [3],65%
same,Analgesic,Rattus norvegicus [19],40%
same,Analgesic,Rattus norvegicus [20],40%
same,Analgesic,Rattus norvegicus [21],60%
same,Analgesic,Rattus norvegicus [4],60%
same,Analgesic,Rattus norvegicus [22],0%
same,Analgesic,Rattus norvegicus [5],60%
same,Analgesic,Rattus norvegicus [6],100%
same,Drug level,Rattus norvegicus [7],24.1 µg/mL
same,Drug level,Rattus norvegicus [23],1.1 µg/mL
same,Drug level,Rattus norvegicus [9],6.1 µg/mL
same,Drug level,Rattus norvegicus [24],2.2 µg/mL
same,Drug level,Rattus norvegicus [25],1.6 µg/mL
same,Drug level,Rattus norvegicus [11],2.2 µg/mL
same,Drug level,Rattus norvegicus [12],2.1 µg/mL
same,Inflamed,Rattus norvegicus [26],13 mmHg
same,Inflamed,Rattus norvegicus [13],27.6 mmHg
same,Inflamed,Rattus norvegicus [27],21.6 mmHg
same,Normal,Rattus norvegicus [27],22 mmHg
same,Normal,Rattus norvegicus [28],23.2 mmHg
same,Inflamed,Rattus norvegicus [29],25 mmHg
same,Normal,Rattus norvegicus [29],25.2 mmHg
same,Inflamed,Rattus norvegicus [14],25.4 mmHg
same,Normal,Rattus norvegicus [14],23 mmHg
same,Normal,Rattus norvegicus [30],24.4 mmHg
same,Inflamed,Rattus norvegicus [15],26 mmHg
same,Normal,Rattus norvegicus [15],24.8 mmHg
same,Normal,Rattus norvegicus [16],25.6 mmHg
same,Inflamed,Rattus norvegicus [17],16.8 mmHg
same,Normal,Rattus norvegicus [17],24 mmHg
same,Analgesic,Rattus norvegicus [31],10%
same,Inflamed,Rattus norvegicus [32],23.8 mmHg
COc1ccc2c(c1)c(CC(=O)O)c(C)n2C(=O)c1ccc(Cl)cc1 [INDOMETHACIN],Writhes,Mus musculus [33],4.8
same,inhibition in vivo at 3 mg/kg,Mus musculus [33],89%
same,Writhes,Mus musculus [34],38.3
same,inhibition in vivo at 3 mg/kg,Mus musculus [34],16%
same,Writhes,Mus musculus [35],32.9
same,inhibition in vivo at 3 mg/kg,Mus musculus [35],28%
same,ED50,Mus musculus [36],3 mg/kg
same,Analgesic,Rattus norvegicus [37],0%
same,Analgesic,Rattus norvegicus [38],0%
same,Analgesic,Rattus norvegicus [39],100%
same,Analgesic,Rattus norvegicus [20],40%
same,Drug level,Rattus norvegicus [40],9.8 µg/mL
same,Drug level,Rattus norvegicus [41],21 µg/mL
same,Drug level,Rattus norvegicus [42],3.3 µg/mL
same,Drug level,Rattus norvegicus [43],38 µg/mL
same,Drug level,Rattus norvegicus [44],21 µg/mL
same,Inflamed,Rattus norvegicus [45],32 mmHg
same,Normal,Rattus norvegicus [28],28.4 mmHg
same,Inflamed,Rattus norvegicus [46],15.6 mmHg
same,Normal,Rattus norvegicus [46],24.4 mmHg
same,Inflamed,Rattus norvegicus [17],30 mmHg
same,Normal,Rattus norvegicus [17],27.9 mmHg
same,Inflamed,Rattus norvegicus [47],16 mmHg
same,Normal,Rattus norvegicus [47],22.4 mmHg
same,Normal,Rattus norvegicus [48],26.8 mmHg
same,Analgesic,Rattus norvegicus [31],70%
same,Inflamed,Rattus norvegicus [32],28.4 mmHg
same,ED50,Rattus norvegicus [49],5 mg/kg
